Published values pooled from the literature.
Lines come from different studies, so protocols differ.

The IC50 of `CCCCCCCCCCCC(=O)NC(C)(C)C(=O)N1CCC[C@H]1C(=O)NC(C)(C)C(=O)NC(C)(C)C(=O)N1CCC[C@H]1C(=O)NC(C)(C)C(=O)NC(C)(C)C(=O)N1CCC[C@H]1C(=O)N[C@@H](C)C(=O)NC(C)(C)C(=O)NCCC(=O)N[C@@H](C)C(=O)NC(C)(C)C(=O)NC(C)(C)C(=O)NCCC(=O)NC(C)(C)C(=O)NC(C)(C)C(=O)NC(C)(C)C(=O)N[C@@H](C)C(=O)NCCC(=O)O` is reported as 1 µM (MDA-MB-231; cell growth or viability, MTT; 24 h).
With `CC(=O)NC(CC(C)C)C(=O)NC(CC(C)C)C(=O)NC(Cc1ccc(O)cc1)C(N)=O` (centres unmarked) the Kd was 28 µM (ABCB1 (Cricetulus griseus, UniProt P21448); binding, fluorescence).
With `CC(C)[C@H](NC(=O)c1ccccc1NC(=O)c1ccccc1)C(=O)N[C@H](CO)C(C)C` the CC50 was > 250 µM (MRC5; cell growth or viability, MTT; 72 h).
With `CN(C)CCc1c[nH]c2ccccc12` the concentration was 15.9 ng/mL (human, plasma; intravenous, 9 mg, 7 min, healthy volunteers, infusion).
The concentration of `C=C(C)[C@@H]1CC[C@]2(NCCN3CCS(=O)(=O)CC3)CC[C@]3(C)[C@H](CC[C@@H]4[C@@]5(C)CC=C(C6=CC[C@@](COc7ncccc7C#N)(C(=O)O)CC6)C(C)(C)[C@@H]5CC[C@]43C)[C@@H]12` is reported as 408 ng/mL (human, plasma; oral, 100 mg, 24 h, fed, tablet).
`CONC(=O)[C@H]1[C@@H](O)[C@@]2(O)c3c(OC)cc(OC)cc3O[C@@]2(c2ccc(OC)cc2)[C@@H]1c1ccccc1` has an IC50 of 0.0019 µM (MDA-MB-231; cell growth or viability, SRB).
`COc1ccc(C(=O)Nc2ccccc2C(=O)N[C@H](C(=O)N[C@H](CO)C(C)C)C(C)C)cc1` gave a CC50 of > 250 µM (MRC5; cell growth or viability, MTT; 72 h).
The IC50 of `CC(C)=CCOc1c2occc2cc2ccc(=O)oc12` is reported as > 100 µM (MRC5; cell growth or viability, MTT; 24 h).
